ChEMBL document CHEMBL1133895, “1,4-Disubstituted imidazoles are potential antibacterial agents functioning as inhibitors of enoyl acyl carrier protein reductase (FabI)” (Bioorg Med Chem Lett, 2001)
≈ marks a conversion by molar mass, not a printed value.

Legend:
[1] = target: T1, Enoyl-[acyl-carrier-protein] reductase [NADPH] FabI (Staphylococcus aureus, UniProt Q6GI75); experiment: Evaluated for inhibition of enoyl acyl carrier protein reductase (FabI) in Staphylococcus aureus.
T1 sequence (Q6GI75 whole entry): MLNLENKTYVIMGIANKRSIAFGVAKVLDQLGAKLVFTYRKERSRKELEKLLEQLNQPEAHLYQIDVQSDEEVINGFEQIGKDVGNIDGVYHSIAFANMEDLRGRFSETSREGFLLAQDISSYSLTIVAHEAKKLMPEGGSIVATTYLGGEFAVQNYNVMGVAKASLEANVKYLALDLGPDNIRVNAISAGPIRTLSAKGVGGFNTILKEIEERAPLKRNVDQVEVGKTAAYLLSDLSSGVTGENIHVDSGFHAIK

[2] = target: T2, Enoyl-[acyl-carrier-protein] reductase [NADH] FabI (Escherichia coli K-12, UniProt P0AEK4); experiment: Evaluated for inhibition of enoyl acyl carrier protein reductase (FabI) in Escherichia coli.
T2 sequence (P0AEK4 whole entry): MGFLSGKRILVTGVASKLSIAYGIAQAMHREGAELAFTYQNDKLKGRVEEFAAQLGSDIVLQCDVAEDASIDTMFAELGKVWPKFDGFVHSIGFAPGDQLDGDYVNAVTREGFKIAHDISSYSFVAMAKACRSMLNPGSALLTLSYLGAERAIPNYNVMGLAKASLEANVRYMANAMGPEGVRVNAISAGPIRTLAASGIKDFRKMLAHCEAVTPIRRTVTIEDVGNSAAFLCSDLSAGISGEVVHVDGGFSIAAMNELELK

Moraxella catarrhalis = experiment: Antibacterial activity against Moraxella catarrhalis 1502; type: functional
Staphylococcus aureus = experiment: Antibacterial activity against Staphylococcus aureus Oxford.; type: functional
[3] = target: T2, Enoyl-[acyl-carrier-protein] reductase [NADH] FabI; experiment: Evaluated for inhibition of enoyl acyl carrier protein reductase (FabI) of Escherichia coli in the presence of NADH using crotonoyl CoA as substrate
Procedure, shortened: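 Cloned, overexpressed, purified E. coli FabI (usually 60 nM) in 100 mM NaADA pH 6.5, 4% glycerol, 0.25 mM crotonoyl CoA, 50 µM NADH; inhibitor typically 0.01-10 µM. NADH consumption followed at 340 nm, 20 min, 30 °C; initial velocities from tangent at t = 0 of exponential fit; IC50 from 4-parameter fit, mean ± SD of duplicates.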

[4] = target: T1, Enoyl-[acyl-carrier-protein] reductase [NADPH] FabI; experiment: Evaluated for inhibition of enoyl acyl carrier protein reductase (FabI) of Staphylococcus aureus in the presence of NADH using crotonoyl CoA as substrate

Cc1ccc(Cn2cnc(-c3cccc(Cl)c3Cl)c2)cc1
IC50 [1]: > 10 µM

c1ccc(-c2ccc(Cn3cnc(-c4ccsc4)c3)cc2)cc1
IC50 [1]: 7.66 µM
IC50 [2]: 1.18 µM

Cc1ccc(Cc2coc(-c3ccsc3)n2)cc1
IC50 [1]: > 100 µM
IC50 [2]: > 100 µM

c1ccc(C[C@@H]2COC(c3ccsc3)=N2)cc1
IC50 [1]: > 100 µM
IC50 [2]: > 100 µM

O=C(O)c1cccc(Cn2cnc(-c3ccsc3)c2)c1
IC50 [1]: > 100 µM
IC50 [2]: > 100 µM

COc1ccc(Cn2cnc(-c3ccsc3)c2)cc1
IC50 [1]: 1.9 µM
MIC (Moraxella catarrhalis): 64 µg/mL (≈ 237 µM)
IC50 [2]: 9.4 µM
MIC (Staphylococcus aureus): 16 µg/mL (≈ 59.2 µM)

Nc1ccc(Cn2cnc(-c3ccsc3)c2)cc1
IC50 [1]: 2.03 µM
MIC (Moraxella catarrhalis): > 64 µg/mL
IC50 [2]: 5.14 µM
MIC (Staphylococcus aureus): > 64 µg/mL

COc1ccc(-c2c[nH]c(Cc3ccc(C)cc3)n2)cc1
IC50 [1]: 66.2 µM
IC50 [2]: > 100 µM

c1ccc(C[C@H]2COC(c3ccsc3)=N2)cc1
IC50 [1]: > 100 µM
IC50 [2]: > 100 µM

COc1ccc(-c2cn(Cc3ccc(C(F)(F)F)cc3)cn2)cc1
IC50 [1]: 4.07 µM
IC50 [2]: 28.3 µM

Oc1cc(Cl)ccc1Oc1ccc(Cl)cc1Cl [TRICLOSAN]
MIC (Moraxella catarrhalis): 0.06 µg/mL (≈ 0.207 µM)
MIC (Staphylococcus aureus): 0.03 µg/mL (≈ 0.104 µM)

O=[N+]([O-])c1cccc(Cn2cnc(-c3ccsc3)c2)c1
IC50 [1]: 14.7 µM
IC50 [2]: 26.9 µM

Cc1ccc(Cc2noc(-c3ccsc3)n2)cc1
IC50 [1]: 51 µM
IC50 [2]: > 100 µM

Cc1cccc(Cn2cnc(-c3ccsc3)c2)c1
IC50 [1]: 4.24 µM
MIC (Moraxella catarrhalis): 32 µg/mL (≈ 126 µM)
IC50 [2]: 12.2 µM
MIC (Staphylococcus aureus): > 64 µg/mL

COc1ccc(-c2cn(Cc3ccc(C)cc3)cn2)cc1
IC50 [1]: 0.36 µM
MIC (Moraxella catarrhalis): 32 µg/mL (≈ 115 µM)
IC50 [2]: 3.92 µM
MIC (Staphylococcus aureus): 8 µg/mL (≈ 28.7 µM)

COc1ccc(-c2cn(Cc3ccccc3)cn2)cc1
IC50 [1]: 1.13 µM
MIC (Moraxella catarrhalis): 64 µg/mL (≈ 242 µM)
IC50 [2]: 5.28 µM
MIC (Staphylococcus aureus): 64 µg/mL (≈ 242 µM)

FC(F)(F)c1ccc(-c2cn(Cc3ccccc3)cn2)cc1
IC50 [1]: > 100 µM

Cc1ccc(Cc2nc(-c3ccsc3)no2)cc1
IC50 [1]: 50.7 µM
IC50 [2]: > 100 µM

Cc1ccccc1Cn1cnc(-c2ccsc2)c1
IC50 [1]: 36.5 µM
IC50 [2]: 65.4 µM

Cn1cnc(-c2ccsc2)c1
IC50 [1]: > 100 µM

Cc1ccc(Cn2cnc(-c3ccsc3)c2)cc1
IC50 [1]: 0.25 µM
MIC (Moraxella catarrhalis): 32 µg/mL (≈ 126 µM)
IC50 [2]: 6.44 µM
MIC (Staphylococcus aureus): 8 µg/mL (≈ 31.5 µM)

Cc1ccc(Cn2cnc(-c3cccs3)c2)cc1
IC50 [3]: 13.7 µM
IC50 [4]: 1.24 µM
MIC (Staphylococcus aureus): 128 µg/mL (≈ 503 µM)
